Paper PMC6697164 (Cancer discovery, 2019)

Experiments:
TET2 [1] = assay: Total TET activity; format: cell-based, human; conditions: inhibitor 10 nM for 1 hr prior to FLT3L stimulation for 30 minutes; CD34+ stem/early progenitors; three biological replicates
Method in brief: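 Healthy-donor CD34+ cells, CliniMACS-purified, cultured 4 days in IMDM, 20% human serum, TPO/FLT3L/IL-3/IL-6 (20 ng/mL each), SCF 100 ng/mL. Cytokine-washed, held 4 hrs in IMDM/1% BSA, inhibitor 1 hr, then FLT3L (100 ng/ml) 30 min. Nuclear lysates (Bradford-normalised) on 5-mC-coated wells, 5-hmC detected fluorometrically. Standard curve 0–2 ng, ng/min/mg. Unstimulated and stimulated controls; mean ± SEM, three biological replicates.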

TET2 [2] = assay: TET2 activity and 5-hmC levels upon TPO or G-CSF stimulation; format: cell-based; conditions: Fig. S1A-D
Method in brief: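 Total TET activity was measured in nuclear lysates, with protein quantified by Bradford assay, using a fluorescence ELISA in which plate-coated 5-mC substrate is converted to 5-hmC and detected with an anti-5-hmC antibody. 5-hmC content was measured on 200 ng DNA per assay and expressed as a percentage of total DNA.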

| Molecule | Effect on FLT3L-stimulated TET2 activity (TET2 [1]) | 5hm-C levels upon cytokine stimulation (TET2 [2]) | TET2 activity upon cytokine stimulation (TET2 [2]) |
| --- | --- | --- | --- |
| CC(C)(C)c1cc(NC(=O)Nc2ccc(-c3cn4c(n3)sc3cc(OCCN5CCOCC5)ccc34)cc2)no1 [AC2220] | Inhibition of TET2 activity |  |  |
| TPO: cytokine thrombopoietin |  | increased | increased |
| CNC(=O)c1cc(Oc2ccc(NC(=O)Nc3ccc(Cl)c(C(F)(F)F)c3)cc2)ccn1 [Sorafenib] | Inhibition of TET2 activity |  |  |
| G-CSF: cytokine granulocyte colony stimulation factor (protein, UniProt P09919 31-207, looked up) Granulocyte …: TPLGPASSLPQSFLLKCLEQVRKIQGDGAALQEKLVSECATYKLCHPEELVLLGHSLGIPWAPLSSCPSQALQLAGCLSQLHSGLFLYQGLLQALEGISPELGPTLDTLQLDVADFATTIWQQMEELGMAPALQPTQGAMPAFASAFQRRAGGVLVASHLQSFLEVSYRVLRHLAQP |  | increased | increased |
